Assay results taken from ChEMBL document CHEMBL1147962, “Synthesis and antifungal activity of novel s-substituted 6-fluoro-4-alkyl(aryl)thioquinazoline derivatives” (Bioorg Med Chem, 2007).
≈ marks a conversion by molar mass, not a printed value. Calls of active or inactive are those of the source. The rule behind the calls is not given here.

System: Fusarium oxysporum
Experiment: Increase in mycelial soluble protein content in Fusarium oxysporum relative to control after 0.5 hrs
Format: functional
How it was run: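 Soluble protein content of treated F. oxysporum mycelia was followed from 0.5 h of exposure and expressed relative to an untreated control. Hymexazol was run alongside as reference.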

Row | SMILES | Activity [%]
1 | CCSc1ncnc2ccc(F)cc12 | 33.1

System: Cytospora
Experiment: Antifungal activity against Cytospora mandshurica
Format: functional
How it was run: (§1)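 Preliminary fungicidal bioassay on plant-pathogenic fungi (G. zeae, F. oxysporum, C. mandshurica), with the commercial fungicide Hymexazol as reference.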

Row | SMILES | EC50 [µg/mL]
2 | CCSc1ncnc2ccc(F)cc12 | 19.2 (≈ 92.2 µM)
3 | CCCSc1ncnc2ccc(F)cc12 | 25.8 (≈ 116 µM)
4 | C=CCSc1ncnc2ccc(F)cc12 | 23.3 (≈ 106 µM)

System: Fusarium oxysporum
Experiment: Decrease in mycelial chitinase activity assessed as D-GlcNAc content in Fusarium oxysporum after 1 hrs
Format: functional
How it was run: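 F. oxysporum mycelia were treated over a time course up to 24 h and compared with an untreated control, with Hymexazol as reference fungicide. Chitinase activity was read as the D-GlcNAc content (mg/mL) produced by the enzyme in 1 h.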

Row | SMILES | Activity [mg/mL]
5 | CCSc1ncnc2ccc(F)cc12 | 0.0364
6 | Cc1cc(O)no1 [HYMEXAZOL] | 0.0411

System: Fusarium oxysporum
Experiment: Increase in membrane permeability of Fusarium oxysporum at 100 ug/mL after 5 mins
Format: functional
How it was run: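 F. oxysporum cells were treated and sampled from 5 min onward over a longer time course. Cell-membrane relative permeability rate (%) was measured against an untreated control, with Hymexazol as reference.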

Row | SMILES | Activity [%]
7 | CCSc1ncnc2ccc(F)cc12 | 12
8 | Cc1cc(O)no1 [HYMEXAZOL] | 6

System: Fusarium oxysporum
Experiment: Effect on sporule germination of Fusarium oxysporum at 100 ug/mL
Format: functional
How it was run: (§2)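 F. oxysporum spores were exposed to a concentration series. Germination was scored as percentage of spores germinated, and inhibition was calculated relative to an untreated control.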

Row | SMILES | Activity [%]
9 | CCSc1ncnc2ccc(F)cc12 | 6.5

System: Fusarium oxysporum
Experiment: Antifungal activity against Fusarium oxysporum at 500 ug/mL
Format: functional

Row | SMILES | inhibition at 500 µg/mL [%]
10 | CCSc1ncnc2ccc(F)cc12 | 98.5
11 | CCOC(=O)CSc1ncnc2ccc(F)cc12 | 20.3
12 | Fc1ccc2ncnc(SCc3ccc(Cl)nc3)c2c1 | 21.9
13 | Fc1ccc2ncnc(SCc3ccc(Cl)cc3)c2c1 | 5.9
14 | CCCSc1ncnc2ccc(F)cc12 | 89.3
15 | Cc1cc(O)no1 [HYMEXAZOL] | 91.3
16 | Fc1ccc2ncnc(SCc3ccccc3)c2c1 | 18.9
17 | COc1ccc(C(=O)CSc2ncnc3ccc(F)cc23)c(OC)c1OC | 5.3
18 | C=CCSc1ncnc2ccc(F)cc12 | 92.3

System: Cytospora
Experiment: Antifungal activity against Cytospora mandshurica at 500 ug/mL
Format: functional

Row | SMILES | inhibition at 500 µg/mL [%]
19 | CCSc1ncnc2ccc(F)cc12 | 100
20 | CCOC(=O)CSc1ncnc2ccc(F)cc12 | 30.1
21 | Fc1ccc2ncnc(SCc3ccc(Cl)nc3)c2c1 | 38.5
22 | Fc1ccc2ncnc(SCc3ccc(Cl)cc3)c2c1 | 11.8
23 | CCCSc1ncnc2ccc(F)cc12 | 94.8
24 | Cc1cc(O)no1 [HYMEXAZOL] | 91.2
25 | Fc1ccc2ncnc(SCc3ccccc3)c2c1 | 21.4
26 | COc1ccc(C(=O)CSc2ncnc3ccc(F)cc23)c(OC)c1OC | 11.2
27 | C=CCSc1ncnc2ccc(F)cc12 | 96.9

System: Fusarium oxysporum
Experiment: Antifungal activity against Fusarium oxysporum
Format: functional, organism-based
How it was run: as §1

Row | SMILES | EC50 [µg/mL]
28 | CCSc1ncnc2ccc(F)cc12 | 18.2 (≈ 87.4 µM)
29 | CCCSc1ncnc2ccc(F)cc12 | 25.1 (≈ 113 µM)
30 | C=CCSc1ncnc2ccc(F)cc12 | 32.2 (≈ 146 µM)

System: Fusarium oxysporum
Experiment: Decrease in mycelial chitosan content in Fusarium oxysporum after 6 hrs relative to control
Format: functional
Design: scale not given: the % may be the effect or the level left
How it was run: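 Chitosan content was measured as D-GlcNAc in F. oxysporum mycelia from treated cultures and read 6 h after inoculation. An untreated culture served as control and Hymexazol as the reference fungicide.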

Row | SMILES | Activity [%]
31 | CCSc1ncnc2ccc(F)cc12 | 6.1

System: Rhizoctonia solani
Experiment: Antifungal activity against Rhizoctonia solani
Format: functional, organism-based

Row | SMILES | EC50 [µg/mL]
32 | CCSc1ncnc2ccc(F)cc12 | 24.9 (≈ 120 µM)
33 | CCCSc1ncnc2ccc(F)cc12 | 29.2 (≈ 131 µM)
34 | C=CCSc1ncnc2ccc(F)cc12 | 46.3 (≈ 210 µM)

System: Thanatephorus cucumeris
Experiment: Antifungal activity against Thanatephorus cucumeris
Format: functional, organism-based

Row | SMILES | EC50 [µg/mL]
35 | CCSc1ncnc2ccc(F)cc12 | 30.8 (≈ 148 µM)
36 | CCCSc1ncnc2ccc(F)cc12 | 46.2 (≈ 208 µM)
37 | C=CCSc1ncnc2ccc(F)cc12 | 40.6 (≈ 184 µM)

System: Fusarium oxysporum
Experiment: Effect on mycelial reducing sugar content in Fusarium oxysporum after 12 hrs
Format: functional
How it was run: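 F. oxysporum mycelia were treated and sampled from 0.5 h to 12 h. Mycelial reducing sugar content (mg/mL) was measured at each time point against an untreated control.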

Row | SMILES | Activity [mg/mL]
38 | CCSc1ncnc2ccc(F)cc12 | 0.67
39 | Cc1cc(O)no1 [HYMEXAZOL] | 0.85

System: Fusarium oxysporum
Experiment: Decrease in mycelial reducing sugar content in Fusarium oxysporum at 6 hrs
Format: functional, organism-based
How it was run: (§3)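 Reducing sugar content (mg/mL) of F. oxysporum mycelia was followed over time, sampled from 0.5 h to 12 h of treatment, against an untreated control.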

Row | SMILES | Activity
40 | CCSc1ncnc2ccc(F)cc12 | Active

System: Phytophthora infestans
Experiment: Antifungal activity Phytophthora infestans
Format: functional, organism-based

Row | SMILES | EC50 [µg/mL]
41 | CCSc1ncnc2ccc(F)cc12 | 26.8 (≈ 129 µM)
42 | CCCSc1ncnc2ccc(F)cc12 | 26.9 (≈ 121 µM)
43 | C=CCSc1ncnc2ccc(F)cc12 | 51.2 (≈ 232 µM)

System: Fusarium oxysporum
Experiment: Inhibition of sporule germination of Fusarium oxysporum at 60 ug/mL
Format: functional
How it was run: as §2

Row | SMILES | inhibition at 60 µg/mL [%]
44 | CCSc1ncnc2ccc(F)cc12 | 32.9

System: Fusarium graminearum
Experiment: Antifungal activity against Gibberella zeae at 500 ug/mL
Format: functional

Row | SMILES | inhibition at 500 µg/mL [%]
45 | CCSc1ncnc2ccc(F)cc12 | 100
46 | CCOC(=O)CSc1ncnc2ccc(F)cc12 | 13.3
47 | Fc1ccc2ncnc(SCc3ccc(Cl)nc3)c2c1 | 16.3
48 | Fc1ccc2ncnc(SCc3ccc(Cl)cc3)c2c1 | 7.6
49 | CCCSc1ncnc2ccc(F)cc12 | 96.4
50 | Cc1cc(O)no1 [HYMEXAZOL] | 100
51 | Fc1ccc2ncnc(SCc3ccccc3)c2c1 | 15
52 | COc1ccc(C(=O)CSc2ncnc3ccc(F)cc23)c(OC)c1OC | 6.2
53 | C=CCSc1ncnc2ccc(F)cc12 | 100

System: Fusarium oxysporum
Experiment: Effect on hyphal morphology of Fusarium oxysporum at 100 ug/mL
Format: functional, organism-based
How it was run: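 Hyphae and cell contents of treated F. oxysporum were examined microscopically against untreated control hyphae.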

Row | SMILES | Activity
54 | CCSc1ncnc2ccc(F)cc12 | Active

System: Colletotrichum gloeosporioides
Experiment: Antifungal activity against Colletotrichum gloeosporioides
Format: functional, organism-based

Row | SMILES | EC50 [µg/mL]
55 | CCSc1ncnc2ccc(F)cc12 | 64.2 (≈ 308 µM)
56 | CCCSc1ncnc2ccc(F)cc12 | 40.1 (≈ 180 µM)
57 | C=CCSc1ncnc2ccc(F)cc12 | 21.4 (≈ 97.2 µM)

System: Sclerotinia sclerotiorum
Experiment: Antifungal activity against Sclerotinia sclerotiorum
Format: functional, organism-based

Row | SMILES | EC50 [µg/mL]
58 | CCSc1ncnc2ccc(F)cc12 | 11.4 (≈ 54.7 µM)
59 | CCCSc1ncnc2ccc(F)cc12 | 17.1 (≈ 76.9 µM)
60 | Cc1cc(O)no1 [HYMEXAZOL] | 5.1 (≈ 51.5 µM)
61 | C=CCSc1ncnc2ccc(F)cc12 | 35.2 (≈ 160 µM)

System: Botrytis cinerea
Experiment: Antifungal activity against Botrytis cinerea
Format: functional, organism-based

Row | SMILES | EC50 [µg/mL]
62 | CCSc1ncnc2ccc(F)cc12 | 8.3 (≈ 39.9 µM)
63 | CCCSc1ncnc2ccc(F)cc12 | 13 (≈ 58.5 µM)
64 | Cc1cc(O)no1 [HYMEXAZOL] | 4.6 (≈ 46.4 µM)
65 | C=CCSc1ncnc2ccc(F)cc12 | 42.4 (≈ 192 µM)

System: Fusarium oxysporum
Experiment: Decrease in mycelial reducing sugar content in Fusarium oxysporum after 0.5 hrs relative to control
Format: functional
Design: scale not given: the % may be the effect or the level left
How it was run: as §3

Row | SMILES | Activity [%]
66 | CCSc1ncnc2ccc(F)cc12 | 19.8

System: Fusarium graminearum
Experiment: Antifungal activity against Gibberella zeae
Format: functional, organism-based

Row | SMILES | EC50 [µg/mL]
67 | CCSc1ncnc2ccc(F)cc12 | 12.4 (≈ 59.5 µM)
68 | CCCSc1ncnc2ccc(F)cc12 | 30.1 (≈ 135 µM)
69 | C=CCSc1ncnc2ccc(F)cc12 | 37 (≈ 168 µM)
